Screens deposited in PubChem by Broad Institute.
A selection: hits, their analogues and other compounds. The true share with any hit is near 3.3%.
Xi reactivation: X-chromosome reactivation activator; XiGFP mouse fibroblasts, % GFP-positive cells imaging, 3 d; cells co-treated with 5-aza-dC sensitizer; scaled so ellipticine positive control = 100%; activation, % at 7.58 µM; 0.055% of 360,000 active;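 active = mean normalized replicate activation at least 10% and every replicate at or above 10%; inconclusive = only one of the two criteria met; inactive = mean below 10% and not all replicates reach 10%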;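 also: 0% = median of on-plate neutral control wells and 100% = ellipticine 6 µM median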
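System: SV40-immortalized XiGFP fibroblast cells, line 68-5-11 / Incubation: 3-day compound exposure, then 15 min fixation at room temperature / Compound: single concentration per compound, delivered by pin transfer / Buffer or medium: DMEM plus 5-aza-dC sensitizer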
C2C12 statin: suppressors of simvastatin-induced myotoxicity in C2C12 myotubes; ATP luminescence, 48 h; scaled: DMSO 0, geranylgeraniol control 100; rescue of ATP level, % at 7.49 µM; 0.78% of 330,000 active; AID 602340;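 active = mean ATP rescue above about 67%, or every replicate alone reaching that limit, limit read from the data, passing the limit was not always enough; inconclusive = no clear call, values can overlap the other calls; inactive = mean under the limit and some replicate under it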;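 also: myotubes were challenged with 10 µM simvastatin during compound exposure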
PglD DTNB: PglD (C. jejuni) enzyme inhibition | purified PglD enzyme, DTNB colorimetric CoA detection | inhibition, % at 12.5 µM | 0.098% of 360,000 active | AID 602405; in the data active = inhibition above about 16%, passing the limit was not always enough; inconclusive = no clear call, values can overlap the other calls
DENV2 CPE: protects cells from dengue virus 2 cytopathic effect; DENV2-infected cells, cytopathic effect rescue, plate reader; CPE inhibition, % at 9.99 µM; 1.7% of 350,000 active; AID 651640; in the data active = CPE inhibition above about 20%, passing the limit was not always enough; inconclusive = no clear call, values can overlap the other calls; tested in BHK-21 cells;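 also: 0% = median of neutral control wells and 100% = median of positive control wells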
E-selectin induc: induces E-selectin expression in human endothelial cells; AID 686992; HUVEC E-selectin immunofluorescence imaging; normalized: neutral wells 0, TNF-alpha wells 100; activation, % at 7.58 µM; 0.37% of 260,000 active;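 active = mean E-selectin-positive cell signal at least 10% of the positive control, reached in at least 60% of replicates, without over 20% cell loss; inconclusive = no rule given, readout overlaps actives, possibly toxicity-flagged; inactive = the rest, including those meeting only one limit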
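Material: HUVEC primary endothelial cells; Amount: 3,000 cells per well; Dosing: single concentration; Medium: EGM-2 growth medium on 0.1% gelatin-coated wells; Read-out basis: percent E-selectin-positive cells; Signal: immunofluorescence imaging; Control set: TNF-alpha, DMSO.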
FGF22 binding: shifts melting point of recombinant human FGF22 | recombinant FGF22 thermal shift, SYPRO orange fluorescence; percent of sucrose octasulfate shift, DMSO zero | Q9HCT0 | 1.5% of 340,000 active | activity (Tm shift, normalised), % at 9.99 µM;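 active = mean Tm shift, scaled 0 neutral to 100 positive control, at about 1.3% or above, every replicate too, limit read from the data; inconclusive = no clear call, values can overlap the other calls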
Target sequence (Q9HCT0 whole entry, looked up): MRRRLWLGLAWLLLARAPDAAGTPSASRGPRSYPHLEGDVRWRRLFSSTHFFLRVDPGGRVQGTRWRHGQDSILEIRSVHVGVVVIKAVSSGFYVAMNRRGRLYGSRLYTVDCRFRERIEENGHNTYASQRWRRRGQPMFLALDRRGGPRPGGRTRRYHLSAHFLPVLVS
* hit, by the source's call; u = inconclusive; x = not tested or not shown.

SMILES	Xi reactivation	C2C12 statin	PglD DTNB	DENV2 CPE	E-selectin induc	FGF22 binding
COc1ccc2c3c([nH]c2c1)[C@@H](CO)N(S(C)(=O)=O)CC31CN(C(=O)c2ccccc2)C1	0	x	x	23*	0	0
CC(C(=O)NC(=O)NCc1ccccc1)N1C(=O)c2ccccc2C1=O (stereo not given)	x	96*	-5	x	x	x
Clc1ccc(CNC2CCN(Cc3ccccc3)CC2)cc1	0	0	-2	16	0	0
O=C(C[C@@H]1CC[C@@H](NC(=O)NC2CCCC2)[C@H](CO)O1)NCc1ccc(F)cc1	0	3	-1	-4	0	0
C[C@@H]1CCCCO[C@H](CN(C)C(=O)NC2CCCCC2)[C@@H](C)CN([C@H](C)CO)C(=O)c2cc(NC(=O)Nc3ccccc3)ccc2O1	0	x	6	-6	0	0
COc1ccc(S(=O)(=O)Nc2ccc3c(c2)CC(=O)N([C@@H](C)CO)C[C@@H](C)[C@@H](CN(C)C(=O)NC2CCCCC2)O3)cc1	0	-2	1	2	74*	0
Cc1ccc(S(=O)(=O)N2C(=O)C(C)SC2=Nc2ccccc2)cc1 (stereo not given)	0	x	6	x	x	x
COc1ccc(OS(=O)(=O)Cc2ccccc2)cc1	0	3	8	-9	0	0
CCOc1ccc2[nH]cc(S(=O)(=O)c3ccc(C)cc3)c(=O)c2c1	0	-8	0	60*	2	0
CO[C@@H]1CN(C)C(=O)c2ccc(NC(=O)NC(C)C)cc2OC[C@H](C)N(Cc2ccccc2)C[C@@H]1C	0	13	1	4	0	0
C/C=C/c1ccc([C@@H]2[C@H](CO)N(C(=O)CC)[C@H]2CNC(=O)CC2CC2)cc1	0	-7	-1	x	0	x
CO[C@@H](CN(C)S(=O)(=O)c1cn(C)cn1)[C@@H](C)CN(C(=O)Nc1ccc(F)cc1)[C@@H](C)CO	0	-2	2	23*	0	0
COc1ccc(NC(=O)N(C)C[C@H]2OCCCC[C@@H](C)Oc3ccc(NC(=O)CCCN(C)C)cc3C(=O)N([C@@H](C)CO)C[C@@H]2C)cc1	0	x	-1	16	0	0
Cc1noc(C)c1NC(=O)Nc1ccc2c(c1)CC(=O)N([C@H](C)CO)C[C@H](C)[C@H](CN(C)S(=O)(=O)c1c(C)noc1C)O2	0	-23	-2	4	0	0
O=C(COc1ccc(Cl)cc1)NCc1nnc(SCC(=O)NC2CCCCC2)o1	x	9	-1	x	x	x
CC=Cc1ccc2n(c1=O)C[C@H]1[C@H](CO)[C@@H](C(=O)NCc3ccccc3)N(C)[C@@H]21 (mixture of isomers)	0	-4	-1	4	0	17*
O=C(C[C@H]1C[C@H]2c3cc(NC(=O)Nc4ccc(C(F)(F)F)cc4)ccc3O[C@H]2[C@H](CO)O1)NCCc1ccccc1	0	-2	-1	-1	0	0
O=C(NCc1ccco1)C1Cc2ccccc2CN1S(=O)(=O)c1ccccc1F (stereo not given)	x	67*	2	x	x	x
O=C(O)CCc1ccc(-c2cccs2)n1CC(=O)Nc1ccccc1C(F)(F)F	0	x	x	3	-1	43*
C[C@@H]1CN([C@@H](C)CO)C(=O)c2cc(-c3ccccc3F)cnc2O[C@H]1CN(C)Cc1ccc(F)cc1	0	-11	-1	-5	0	0
CCOc1cc(/C=N/NC(=O)C(=O)NC2CC2)cc(Br)c1O	0	-1	-9	47*	x	0
CCNC(=O)C[C@H]1CC[C@H]2[C@H](COc3ccc(NC(=O)Nc4ccc(C)cc4)cc3C(=O)N2C)O1	0	5	4	-7	1	0
O=C(C[C@@H]1CC[C@H]2[C@@H](COC[C@H](O)CN2C(=O)Cc2ccccc2)O1)NC1CCC1	0	9	4	13	0	0
C[C@H](CO)N1C[C@H](C)[C@H](CN(C)S(=O)(=O)c2cn(C)cn2)Oc2ccc(NC(=O)CCCCCC(=O)Nc3ccccc3N)cc2C1=O	0	x	x	9	-3	0
COc1cccc(-c2ccc([C@@H]3[C@H]4CN(C(=O)C5CCCCC5)CC(=O)N4[C@H]3CO)cc2)c1	0	x	x	2	1	x
SMILES	Xi reactivation	C2C12 statin	PglD DTNB	DENV2 CPE	E-selectin induc	FGF22 binding
COc1ccc(S(=O)(=O)N[C@H]2CC[C@H](CC(=O)NCc3ccccc3F)O[C@@H]2CO)cc1	1	2	0	3	0	0
O=C(C[C@H]1CC[C@@H]2[C@H](COC[C@@H](O)CN2Cc2ccccc2)O1)N[C@@H]1CCN(Cc2ccccc2)C1	0	12	-4	5	0	-1
Cc1noc(C)c1NC(=O)N(C)C[C@H]1Oc2c(NC(=O)c3ccc(-c4nccs4)cc3)cccc2C(=O)N([C@@H](C)CO)C[C@H]1C	-1	18	2	24*	x	-1
O=c1c2c([nH]c3ccc(Br)cc13)CCCC2	x	126*	2	x	x	x
O=C(C[C@H]1CC[C@H]2[C@@H](COC[C@H](O)CN2C(=O)Cc2ccccc2)O1)NC1CCC1	0	-12	0	38*	0	0
CC(=O)N(C1=C(Cl)C(=O)c2ccccc2C1=O)C1CCCCC1	4	x	7	-3	36*	-1
NC(=O)c1ncn([C@@H]2O[C@H](CNCc3cccn3-c3ccncc3)[C@@H](O)[C@H]2O)n1	0	4	-1	7	0	43*
CC(C)C[C@H](NC(=O)Nc1cccc(Br)c1)C(=O)O	0	x	x	-15	x	44*
Cc1ccc(S(=O)(=O)Nc2cccc3c2O[C@@H](CN(C)S(=O)(=O)c2cccs2)[C@H](C)CN([C@H](C)CO)C3=O)cc1	1	-27	-5	2	0	0
Cc1cc(=O)oc2c(CN3CCCCC3)c(O)c(Cl)cc12	x	97*	2	x	x	x
O=C(C[C@H]1CC[C@H](NC(=O)c2ccncc2)[C@@H](CO)O1)NCC1CC1	0	6	22	0	0	0
N#Cc1ccc(-c2nnnn2-c2ccc3c(c2)OCO3)cc1	x	107*	-2	x	x	x
CO[C@H]1CN(C)C(=O)c2cc(NC(=O)C3CC3)ccc2OC[C@H](C)N(C(=O)c2ccccn2)C[C@@H]1C	0	-4	x	x	0	x
C[C@H]1CN([C@@H](C)CO)S(=O)(=O)c2ccc(-c3cccc(C#N)c3)cc2O[C@H]1CN(C)C(=O)c1cccnc1	-1	16	0	0	1	0
Cc1cc(Br)c(OCc2ccc(C(=O)N/N=C3\CC(=O)CC(C)(C)C3)cc2)c(Br)c1	0	x	x	76*	x	0
CCNC(=O)Nc1ccc2c(c1)C(=O)N(C)[C@@H]1CC[C@@H](CC(=O)NCc3cccc(F)c3)O[C@@H]1CO2	0	30	-2	12	0	0
C[C@H](CO)N1C[C@H](C)[C@H](CN(C)C(=O)Nc2ccc(F)cc2)Oc2ccc(NC(=O)Nc3ccccc3)cc2C1=O	0	-6	10	15	-3	0
Cc1ccc(S(=O)(=O)N2CCN(C(=O)C(O)c3ccccc3)CC2)cc1 (stereo not given)	0	x	x	37*	0	0
C[C@H]1CN([C@@H](C)CO)C(=O)c2cccc(NC(=O)NC3CCCCC3)c2O[C@@H]1CN(C)CC1CCCCC1	0	14	4	30*	0	0
COc1ccc(NC(=S)NC23CN4CN(CN(C4)C2)C3)c(OC)c1	0	x	x	17	x	44*
C[C@@H]1CN([C@H](C)CO)C(=O)Cc2cc(NC(=O)Nc3cccc4ccccc34)ccc2O[C@H]1CN(C)CC1CCCCC1	0	75*	1	-2	2	0
